Tests used:
Type in all cases: functional
SW-620 [1] = assay: Growth inhibition of human SW620 cells incubated for 48 hrs by sulforhodamine B assay; details: SW-620, 48 h
Summary of the method: (§1)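 NCI-60 five-dose SRB assay. Cells were exposed for 48 h to tenfold dilutions of 0.01, 0.1, 1, 10 and 100 µM, in RPMI 1640 with 5% FBS. Plates fixed with TCA at the time of drug addition served as the time-zero reference. GI50 is the concentration giving a 50% reduction in net growth. TGI is total growth inhibition. LC50 is a net 50% loss of the initial cells.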

A549 = assay: Growth inhibition of human A549/ATCC cells assessed as cell viability at 1 uM incubated for 48 hrs by sulforhodamine B assay; details: A549, 48 h, read-out: Activity
Summary of the method: (§2)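 NCI-60 five-dose mode: five tenfold dilutions (0.01, 0.1, 1, 10, 100 µM) are applied for 48 h to cells in RPMI 1640 with 5% FBS at 37 °C. Endpoint is TCA fixation with sulforhodamine B read at 515 nm. % growth comes from the 0 h and control absorbances. GI50 is the concentration giving a 50% reduction in net cell growth.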

TK-10 [2] = assay: Growth inhibition of human TK10 cells assessed as cell viability at 0.1 uM incubated for 48 hrs by sulforhodamine B assay; details: TK-10, 48 h, read-out: Activity
HL-60(TB) = assay: Growth inhibition of human HL-60(TB) cells assessed as cell viability at 1 uM incubated for 48 hrs by sulforhodamine B assay; details: HL-60, 48 h, read-out: Activity
Summary of the method: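 NCI-60 five-dose assay, SRB end-point, same culture conditions. Compound is tested at tenfold dilutions of 0.01, 0.1, 1, 10 and 100 µM for 48 h at 37 °C, with DMSO/PBS vehicle controls. Percentage growth at each concentration is taken against untreated cells and a time-zero plate. GI50 is 50% net growth decrease, TGI is total growth inhibition, and LC50 is 50% loss of initial cells.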

KM12 = assay: Growth inhibition of human KM12 cells assessed as cell viability at 100 uM incubated for 48 hrs by sulforhodamine B assay; details: KM12, 48 h, read-out: Activity
T47D [3] = assay: Growth inhibition of human T47D cells assessed as cell viability at 0.1 uM incubated for 48 hrs by sulforhodamine B assay; details: read-out: Activity
OVCAR-5 [4] = assay: Growth inhibition of human OVCAR5 cells assessed as cell viability at 100 uM incubated for 48 hrs by sulforhodamine B assay; details: OVCAR-5, 48 h, read-out: Activity
K562 = assay: Growth inhibition of human K562 cells assessed as cell viability at 0.1 uM incubated for 48 hrs by sulforhodamine B assay; details: K562, 48 h, read-out: Activity
SF-295 = assay: Growth inhibition of human SF295 cells assessed as cell viability at 1 uM incubated for 48 hrs by sulforhodamine B assay; details: SF-295, 48 h, read-out: Activity
HCC 2998 = assay: Growth inhibition of human HCC2998 cells assessed as cell viability at 100 uM incubated for 48 hrs by sulforhodamine B assay; details: HCC 2998, 48 h, read-out: Activity
A498 = assay: Growth inhibition of human A498 cells assessed as cell viability at 1 uM incubated for 48 hrs by sulforhodamine B assay; details: A498, 48 h, read-out: Activity; summary of the method: as §2
Hs-578T = assay: Growth inhibition of human Hs 578T cells assessed as cell viability at 1 uM incubated for 48 hrs by sulforhodamine B assay; details: read-out: Activity
UACC-257 = assay: Growth inhibition of human UACC257 cells assessed as cell viability at 100 uM incubated for 48 hrs by sulforhodamine B assay; details: UACC-257, 48 h, read-out: Activity
IGROV-1 = assay: Growth inhibition of human IGROV1 cells assessed as cell viability at 0.001 uM incubated for 48 hrs by sulforhodamine B assay relative to control; details: IGROV-1, 48 h, read-out: Activity
HT-29 = assay: Growth inhibition of human HT-29 cells assessed as cell viability at 0.001 uM incubated for 48 hrs by sulforhodamine B assay relative to control; details: HT-29, 48 h, read-out: Activity
HCT-15 = assay: Growth inhibition of human HCT15 cells assessed as cell viability at 100 uM incubated for 48 hrs by sulforhodamine B assay; details: HCT-15, 48 h, read-out: Activity
DU-145 = assay: Growth inhibition of human DU145 cells assessed as cell viability at 100 uM incubated for 48 hrs by sulforhodamine B assay; details: DU-145, 48 h, read-out: Activity
SW-620 [5] = assay: Growth inhibition of human SW620 cells assessed as cell viability at 0.001 uM incubated for 48 hrs by sulforhodamine B assay relative to control; details: SW-620, 48 h, read-out: Activity
T47D [6] = assay: Growth inhibition of human T47D cells assessed as cell viability at 1 uM incubated for 48 hrs by sulforhodamine B assay; details: read-out: Activity
CCRF-CEM = assay: Growth inhibition of human CCRF-CEM cells assessed as cell viability at 100 uM incubated for 48 hrs by sulforhodamine B assay; details: read-out: Activity
TK-10 [7] = assay: Growth inhibition of human TK10 cells assessed as cell viability at 100 uM incubated for 48 hrs by sulforhodamine B assay; details: TK-10, 48 h, read-out: Activity
SK-MEL-28 = assay: Growth inhibition of human SK-MEL-28 cells assessed as cell viability at 100 uM incubated for 48 hrs by sulforhodamine B assay; details: SK-MEL-28, 48 h, read-out: Activity
M14 = assay: Growth inhibition of human M14 cells assessed as cell viability at 0.001 uM incubated for 48 hrs by sulforhodamine B assay relative to control; details: M14, 48 h, read-out: Activity
UACC-62 = assay: Growth inhibition of human UACC62 cells incubated for 48 hrs by sulforhodamine B assay; details: UACC-62, 48 h; summary of the method: as §1
T47D [8] = assay: Growth inhibition of human T47D cells incubated for 48 hrs by sulforhodamine B assay; summary of the method: as §1
OVCAR-5 [9] = assay: Growth inhibition of human OVCAR5 cells assessed as cell viability at 0.1 uM incubated for 48 hrs by sulforhodamine B assay; details: OVCAR-5, 48 h, read-out: Activity
NCI-H460 = assay: Growth inhibition of human NCI-H460 cells assessed as cell viability at 0.001 uM incubated for 48 hrs by sulforhodamine B assay relative to control; details: NCI-H460, 48 h, read-out: Activity
[10] = read-out: LC50 (the source's name)
[11] = read-out: pLC50 (the source's name) (converted)

How did the GI50 (SW-620 [1]; read-out: GI50) turn out when `CC1=C(C(=O)OCc2ccccc2)C(c2ccc3c(c2)OCO3)n2c(nc3ccccc32)N1` (racemic) was run?
The GI50 was 0.39 µM.

What about the LC50 (concentration causing 50% net loss of initial cells) (SW-620 [1]; read-out: LC50) of the same compound?
Its LC50 (concentration causing 50% net loss of initial cells) is greater than 100 µM.

What about the TGI (SW-620 [1]; read-out: TGI) of the same compound?
The TGI was greater than 100 µM.

And the GI50 (SW-620 [1]; read-out: pGI50 (converted))?
Its GI50 is 0.389 µM.

What about the LC50 (concentration causing 50% net loss of initial cells) (SW-620 [1]; read-out: pLC50 (converted)) of the same compound?
The LC50 (concentration causing 50% net loss of initial cells) was greater than 100 µM.

And the TGI (SW-620 [1]; read-out: pTGI)?
Its TGI is greater than 100 µM.

And the viability at 1 µM (A549)?
The viability at 1 µM was 40%.

And the viability at 0.1 µM (TK-10 [2])?
The viability at 0.1 µM was 91%.

What about the viability at 1 µM (HL-60(TB)) of the same compound?
Its viability at 1 µM is 8%.

What about the viability at 100 µM (KM12) of the same compound?
Its viability at 100 µM is 18%.

What about the viability at 0.1 µM (T47D [3]) of the same compound?
The viability at 0.1 µM was 93%.

What about the viability at 100 µM (OVCAR-5 [4]) of the same compound?
Its viability at 100 µM is 51%.

What about the viability at 0.1 µM (K562) of the same compound?
Its viability at 0.1 µM is 82%.

And the viability at 1 µM (SF-295)?
The viability at 1 µM was 16%.

And the viability at 100 µM (HCC 2998)?
Its viability at 100 µM is 46%.

And the viability at 1 µM (A498)?
The viability at 1 µM was 15%.

What about the viability at 1 µM (Hs-578T) of the same compound?
The viability at 1 µM was 5%.

What about the viability at 100 µM (UACC-257) of the same compound?
The viability at 100 µM was 46%.

And the viability at 0.001 µM (IGROV-1)?
Its viability at 0.001 µM is 92%.

And the viability at 0.001 µM (HT-29)?
Its viability at 0.001 µM is 98%.

And the viability at 100 µM (HCT-15)?
Its viability at 100 µM is 19%.

What about the viability at 100 µM (DU-145) of the same compound?
Its viability at 100 µM is 41%.

And the viability at 0.001 µM (SW-620 [5])?
Its viability at 0.001 µM is 98%.

What about the viability at 1 µM (T47D [6]) of the same compound?
The viability at 1 µM was 30%.

What about the viability at 100 µM (CCRF-CEM) of the same compound?
The viability at 100 µM was 18%.

What about the viability at 100 µM (TK-10 [7]) of the same compound?
The viability at 100 µM was 68%.

And the viability at 100 µM (SK-MEL-28)?
The viability at 100 µM was 60%.

What about the viability at 0.001 µM (M14) of the same compound?
Its viability at 0.001 µM is 93%.

And the GI50 (UACC-62; read-out: GI50)?
Its GI50 is 0.38 µM.

What about the CC50 (UACC-62; [10]) of the same compound?
Its CC50 is greater than 100 µM.

And the TGI (UACC-62; read-out: TGI)?
Its TGI is greater than 100 µM.

And the GI50 (UACC-62; read-out: pGI50 (converted))?
Its GI50 is 0.38 µM.

And the CC50 (UACC-62; [11])?
The CC50 was greater than 100 µM.

What about the TGI (UACC-62; read-out: pTGI) of the same compound?
Its TGI is greater than 100 µM.

What about the GI50 (T47D [8]; read-out: GI50) of the same compound?
The GI50 was 0.48 µM.

And the CC50 (T47D [8]; [10])?
The CC50 was greater than 100 µM.

What about the TGI (T47D [8]; read-out: TGI) of the same compound?
Its TGI is greater than 100 µM.

And the GI50 (T47D [8]; read-out: pGI50 (converted))?
Its GI50 is 0.479 µM.

What about the CC50 (T47D [8]; [11]) of the same compound?
Its CC50 is greater than 100 µM.

And the TGI (T47D [8]; read-out: pTGI)?
Its TGI is greater than 100 µM.

What about the viability at 0.1 µM (OVCAR-5 [9]) of the same compound?
Its viability at 0.1 µM is 100%.

What about the viability at 0.001 µM (NCI-H460) of the same compound?
The viability at 0.001 µM was 98%.

Reference: ChEMBL document CHEMBL4406880, “Design, synthesis, and bioactivity of dihydropyrimidine derivatives as kinesin spindle protein inhibitors” (Bioorg Med Chem, 2019)
